Experiments:
Vero [1] = assay: Percentage plaque reduction was determined against pichinde(PICH) virus in african green monkey kidney (vero,V).Toxic level(320 ug/mL); assay type: functional, Chlorocebus sabaeus
Method in brief: (§1)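 Infected Vero 24-well monolayers: virus adsorbed 1 h at 37 °C, then overlaid with agar holding dilutions of compound and incubated again at 37 °C with CO₂. Plaques were stained with crystal violet and counted. Inhibition was scored as % plaque reduction bands (10-30%, 31-60%, 61-90%), each tied to a drug concentration range.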

Vero [2] = assay: Percentage plaque reduction was determined against pichinde(PICH) virus in african green monkey kidney (vero,V).; assay type: functional, Chlorocebus sabaeus; method in brief: as §1
Vero [3] = assay: In vitro antiviral activity against herpes simplex type 1 (HSV-1) virus was determined in african green monkey kidney (vero,V) expressed as virus rating. Toxic level(320 ug/mL); assay type: functional, Chlorocebus sabaeus
Method in brief: (§2)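 Cell monolayers (18 h) infected with 320 TCID50 of virus. Compound was added within 15–30 min at half-log dilutions from 1000 to 1 μg/mL. After 72 h at 37 °C in 5% CO2, CPE was scored 0–4 by microscopy. VR = sum of (virus control − treated) scores, halved at partially toxic levels, divided by 10 × test cups per drug level.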

Vero [4] = assay: In vitro antiviral activity against parainfluenza type 3(para 3) virus was determined in african green monkey kidney (vero,V) expressed as virus rating. Toxic level(320 ug/mL); assay type: functional, Chlorocebus sabaeus; method in brief: as §2
Vero [5] = assay: Percentage plaque reduction was determined against rift valley fever(RVF) virus in african green monkey kidney (vero,V) at a conc of <25 ug/mL. Toxic level(320 ug/mL); assay type: functional, Chlorocebus sabaeus
Vero [6] = assay: Percentage plaque reduction was determined against venezuelan equine encephalitis (VEE) virus in african green monkey kidney (vero,V) at a conc of 250-500 ug/mL. Toxic level(320 ug/mL); assay type: functional, Chlorocebus sabaeus
Vero [7] = assay: Percentage plaque reduction was determined against Sandfly fever (SF) virus in african green monkey kidney (vero,V) at a conc of 25-100 ug/mL. Toxic level(320 ug/mL); assay type: functional, Chlorocebus sabaeus
HEp-2 [8] = assay: In vitro antiviral activity against herpes simplex type 1 (HSV-1) virus was determined in human laryngeal epithelioma (HEp-2,H)expressed as virus rating. Toxic level(320 ug/mL); assay type: functional; method in brief: as §2
HEp-2 [9] = assay: In vitro antiviral activity against parainfluenza type 3 (para 3) virus was determined in human laryngeal epithelioma (HEp-2,H)expressed as virus rating. Toxic level(320 ug/mL); assay type: functional; method in brief: as §2
HEp-2 [10] = assay: In vitro antiviral activity against vaccinia(VV) virus was determined in human laryngeal epithelioma (HEp-2,H)expressed as virus rating. Toxic level(320 ug/mL); assay type: functional; method in brief: as §2
Vero [11] = assay: In vitro antiviral activity against vaccinia(VV) virus was determined in african green monkey kidney (vero,V) expressed as virus rating. Toxic level(>1000 ug/mL); assay type: functional, Chlorocebus sabaeus; method in brief: as §2
Vero [12] = assay: In vitro antiviral activity against herpes simplex type 1 (HSV-1) virus was determined in african green monkey kidney (vero,V) expressed as virus rating. Toxic level(>1000 ug/mL); assay type: functional, Chlorocebus sabaeus; method in brief: as §2
Vero [13] = assay: In vitro antiviral activity against parainfluenza type 3(para 3) virus was determined in african green monkey kidney (vero,V) expressed as virus rating. Toxic level(>1000 ug/mL); assay type: functional, Chlorocebus sabaeus; method in brief: as §2
Vero [14] = assay: Percentage plaque reduction was determined against pichinde(PICH) virus in african green monkey kidney (vero,V).Toxic level(32 ug/mL); 61-90; assay type: functional, Chlorocebus sabaeus; method in brief: as §1
Vero [15] = assay: Percentage plaque reduction was determined against rift valley fever(RVF) virus in african green monkey kidney (vero,V) at a conc of 25-100 ug/mL. Toxic level(32 ug/mL); 61-90; assay type: functional, Chlorocebus sabaeus
Vero [16] = assay: Percentage plaque reduction was determined against venezuelan equine encephalitis (VEE) virus in african green monkey kidney (vero,V) at a conc of 100-250 ug/mL. Toxic level(32 ug/mL); assay type: functional, Chlorocebus sabaeus
Vero [17] = assay: Percentage plaque reduction was determined against venezuelan equine encephalitis (VEE) virus in african green monkey kidney (vero,V) at a conc of 25-100 ug/mL. Toxic level(32 ug/mL); assay type: functional, Chlorocebus sabaeus
Vero [18] = assay: Percentage plaque reduction was determined against Sandfly fever (SF) virus in african green monkey kidney (vero,V) at a conc of 250-500 ug/mL; 10-30; assay type: functional, Chlorocebus sabaeus
Vero [19] = assay: In vitro antiviral activity against parainfluenza type 3(para 3) virus was determined in african green monkey kidney (vero,V) expressed as virus rating. Toxic level(32 ug/mL); assay type: functional, Chlorocebus sabaeus; method in brief: as §2
Vero [20] = assay: Percentage plaque reduction was determined against yellow fever(YF) virus in african green monkey kidney (vero,V).Toxic level(32 ug/mL); 61-90; assay type: functional, Chlorocebus sabaeus
Vero [21] = assay: Percentage plaque reduction was determined against venezuelan equine encephalitis (VEE) virus in african green monkey kidney (vero,V) at a conc of 250-500 ug/mL. Toxic level(32 ug/mL); assay type: functional, Chlorocebus sabaeus
Vero [22] = assay: Percentage plaque reduction was determined against venezuelan equine encephalitis (VEE) virus in african green monkey kidney (vero,V) at a conc of <25 ug/mL. Toxic level(32 ug/mL); assay type: functional, Chlorocebus sabaeus
Vero [23] = assay: In vitro antiviral activity against herpes simplex type 1 (HSV-1) virus was determined in african green monkey kidney (vero,V) expressed as virus rating. Toxic level(32 ug/mL); assay type: functional, Chlorocebus sabaeus; method in brief: as §2
Vero [24] = assay: Percentage plaque reduction was determined against rift valley fever(RVF) virus in african green monkey kidney (vero,V) at a conc of 100-250 ug/mL; assay type: functional, Chlorocebus sabaeus
Vero [25] = assay: Percentage plaque reduction was determined against rift valley fever(RVF) virus in african green monkey kidney (vero,V) at a conc of 25-100 ug/mL; assay type: functional, Chlorocebus sabaeus
Vero [26] = assay: Percentage plaque reduction was determined against Sandfly fever (SF) virus in african green monkey kidney (vero,V) at a conc of 100-250 ug/mL; assay type: functional, Chlorocebus sabaeus
Vero [27] = assay: Percentage plaque reduction was determined against Sandfly fever (SF) virus in african green monkey kidney (vero,V) at a conc of 25-100 ug/mL; assay type: functional, Chlorocebus sabaeus
Vero [28] = assay: Percentage plaque reduction was determined against yellow fever(YF) virus in african green monkey kidney (vero,V); 61-90; assay type: functional, Chlorocebus sabaeus
Vero [29] = assay: In vitro antiviral activity against herpes simplex type 1 (HSV-1) virus was determined in african green monkey kidney (vero,V) expressed as virus rating.; assay type: functional, Chlorocebus sabaeus; method in brief: as §2
Vero [30] = assay: Percentage plaque reduction was determined against rift valley fever(RVF) virus in african green monkey kidney (vero,V) at a conc of 250-500 ug/mL; assay type: functional, Chlorocebus sabaeus
Vero [31] = assay: Percentage plaque reduction was determined against Sandfly fever (SF) virus in african green monkey kidney (vero,V) at a conc of 250-500 ug/mL; assay type: functional, Chlorocebus sabaeus
Vero [32] = assay: Percentage plaque reduction was determined against Sandfly fever (SF) virus in african green monkey kidney (vero,V) at a conc of <25 ug/mL; assay type: functional, Chlorocebus sabaeus
Vero [33] = assay: Percentage plaque reduction was determined against pichinde(PICH) virus in african green monkey kidney (vero,V); assay type: functional, Chlorocebus sabaeus; method in brief: as §1
Vero [34] = assay: Percentage plaque reduction was determined against rift valley fever(RVF) virus in african green monkey kidney (vero,V) at a conc of <25 ug/mL; assay type: functional, Chlorocebus sabaeus
Vero [35] = assay: Percentage plaque reduction was determined against venezuelan equine encephalitis (VEE) virus in african green monkey kidney (vero,V) at a conc of <25 ug/mL; assay type: functional, Chlorocebus sabaeus
Vero [36] = assay: In vitro antiviral activity against parainfluenza type 3(para 3) virus was determined in african green monkey kidney (vero,V) expressed as virus rating.; assay type: functional, Chlorocebus sabaeus; method in brief: as §2
Vero [37] = assay: In vitro antiviral activity against vaccinia(VV) virus was determined in african green monkey kidney (vero,V) expressed as virus rating.; assay type: functional, Chlorocebus sabaeus; method in brief: as §2
Vero [38] = assay: Percentage plaque reduction was determined against venezuelan equine encephalitis (VEE) virus in african green monkey kidney (vero,V) at a conc of 100-250 ug/mL; assay type: functional, Chlorocebus sabaeus
Vero [39] = assay: Percentage plaque reduction was determined against venezuelan equine encephalitis (VEE) virus in african green monkey kidney (vero,V) at a conc of 25-100 ug/mL; assay type: functional, Chlorocebus sabaeus
Vero [40] = assay: Percentage plaque reduction was determined against venezuelan equine encephalitis (VEE) virus in african green monkey kidney (vero,V) at a conc of 250-500 ug/mL; assay type: functional, Chlorocebus sabaeus

OC[C@H]1OC(n2ccc3c(Cl)ncnc32)[C@H](O)[C@@H]1O (stereo not given in full)
Plaque reduction (Vero [1]): >90% | Plaque reduction (Vero [2]): >90% | Virus rating (Vero [3]): 0.2 | Virus rating (Vero [4]): 0.1 | Plaque reduction (Vero [5]): >90% | Plaque reduction (Vero [6]): 0% | Plaque reduction (Vero [7]): 90%

NC(=O)c1ncnc2c1cnn2C1O[C@H](CO)[C@@H](O)[C@H]1O (stereo not given in full)
Virus rating (HEp-2 [8]): 0 | Virus rating (HEp-2 [9]): 0 | Virus rating (HEp-2 [10]): 0.2 | Virus rating (Vero [11]): 0 | Virus rating (Vero [12]): 0 | Virus rating (Vero [13]): 0

O=C1N=CN=C2C1C=CN2C1O[C@H](CO)[C@@H](O)[C@H]1O (stereo not given in full)
Plaque reduction (Vero [14]): 61% | Plaque reduction (Vero [15]): 61% | Plaque reduction (Vero [16]): 0% | Plaque reduction (Vero [17]): 0% | Plaque reduction (Vero [18]): 10% | Virus rating (Vero [19]): 0 | Plaque reduction (Vero [20]): 61% | Plaque reduction (Vero [21]): 0% | Plaque reduction (Vero [22]): 0% | Virus rating (Vero [23]): 0

CSc1ncnc2c([C@@H]3O[C@H](COC(C)=O)[C@@H](OC(C)=O)[C@H]3OC(C)=O)n[nH]c12
Plaque reduction (Vero [24]): 0% | Plaque reduction (Vero [25]): 0% | Plaque reduction (Vero [26]): 0% | Plaque reduction (Vero [27]): 0% | Plaque reduction (Vero [28]): 61% | Virus rating (Vero [29]): 0.6 | Plaque reduction (Vero [30]): 0% | Plaque reduction (Vero [31]): 0% | Plaque reduction (Vero [32]): 0% | Plaque reduction (Vero [33]): 0% | Plaque reduction (Vero [34]): 0% | Plaque reduction (Vero [35]): 0% | Virus rating (Vero [36]): 1 | Virus rating (Vero [37]): 1.2 | Plaque reduction (Vero [38]): 0% | Plaque reduction (Vero [39]): 0% | Plaque reduction (Vero [40]): 0%

— ChEMBL document CHEMBL1122187, “Synthesis and antiviral activity of certain carbamoylpyrrolopyrimidine and pyrazolopyrimidine nucleosides” (1982)
